Reference: ChEMBL document CHEMBL5335782, “Discovery of new imidazotetrazinones with potential to overcome tumor resistance” (Eur J Med Chem, 2023)
One block for each molecule: values may come before it. Active and inactive are the calls of the source. No cut-off for these calls is given here.

Key:
[1] = Antiproliferative activity against MGMT-expressing human U373M cells assessed as inhibition of cell growth measured after […] by MTT assay; format: functional
In short: (§1)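 Cells seeded at 6.5×10^2/well, left overnight, then exposed to vehicle or agent (n = 4-8; final 0.5–1000 μM; DMSO stocks of 50 or 10 mM diluted in medium). MTT read at time of addition and after 6 days at 37 °C, 5% CO₂. MTT 0.4 mg/mL for 4 h, formazan taken up in DMSO, A550. GI50 from non-linear regression; mean ± SD of >3 experiments.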

[2] = Antiproliferative activity against human U373V cells assessed as inhibition of cell growth measured […] by MTT assay; format: functional; in short: as §1
[3] = test system: HCT-116; assay: Antiproliferative activity against MMR-deficient human HCT-116 cells assessed as inhibition of cell growth measured after […] by MTT assay; format: functional; in short: as §1
[4] = Ratio of permeability across dog MDCK cells transfected with MDR1 to permeability across wild type dog MDCK cells; format: ADME, cell-based, Canis lupus familiaris
[5] = Half life in rat liver microsomes in presence of NADPH; format: ADME, Microsome
[6] = Half life in rat plasma; format: ADME, cell-free
[7] = Permeability of the compound assessed as drug recovery measured after 6 hrs by PAMPA assay; format: ADME; settings: read-out: Drug recovery
In short: (§2)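 PAMPA passive-diffusion assay run as contract research under the provider's protocols, with control compounds. After 6 h incubation, permeability (Pe) and percentage recovery determined.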

[8] = Half life in human liver microsomes in absence of NADPH; format: ADME, Microsome
[9] = Intrinsic clearance in rat liver microsomes in absence of NADPH; format: ADME, Microsome; settings: read-out: CLH
[10] = Drug metabolism in phosphate buffered saline assessed as half life of 5-(3-(prop-2-yn-1-yl)triaz-2-en-1-yl)-1H-imidazole-4-carboxamide at pH 7.4 by 1HNMR spectroscopy; format: ADME; settings: buffer
[11] = Permeability of the compound measured after 6 hrs by PAMPA assay; format: ADME; settings: read-out: permeability; in short: as §2
[12] = Induction of cell cycle arrest in MGMT-expressing human U373M cells assessed as accumulation of cells at G2/M phase at 100 uM measured after 120 hrs by propidium iodide staining based flow cytometry (Rvb ~ 15%); format: functional
[13] = test system: HCT-116; assay: Induction of cell cycle arrest in MMR-deficient human HCT-116 cells assessed as accumulation of cells at sub-G1 phase at 100 uM measured after 120 hrs by propidium iodide staining based flow cytometry (Rvb ~5%); format: functional
[14] = test system: U373M; assay: Induction of cell cycle arrest in MGMT-expressing human U373M cells assessed as accumulation of cells at S phase at 100 uM measured after 120 hrs by propidium iodide staining based flow cytometry; format: functional
[15] = test system: U373M; assay: Induction of cell cycle arrest in MGMT-expressing human U373M cells assessed as accumulation of cells at sub-G1 phase at 100 uM measured after 120 hrs by propidium iodide staining based flow cytometry; format: functional
[16] = Half life of the compound in phosphate buffered saline at pH 7.4 by LC-MS analysis; format: physicochemical
In short: (§3)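 Half-life in phosphate buffers at pH 5, 6.8 or 7.4 followed by LC-MS; mean of two independent experiments.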

[17] = test system: U373V; assay: Induction of cell cycle arrest in human U373V cells assessed as accumulation of cells at S phase at 100 uM measured after 120 hrs by propidium iodide staining based flow cytometry; format: functional
[18] = test system: U373V; assay: Induction of cell cycle arrest in human U373V cells assessed as accumulation of cells at sub-G1 phase at 100 uM measured after 120 hrs by propidium iodide staining based flow cytometry; format: functional
[19] = Half life of the compound in phosphate buffered saline at pH 5 by LC-MS analysis; format: physicochemical; in short: as §3
[20] = Intrinsic clearance in human liver microsomes in presence of NADPH; format: ADME, Microsome; settings: read-out: CLH
[21] = Half life of the compound in phosphate buffered saline at pH 6.8 by LC-MS analysis; format: physicochemical; in short: as §3
[22] = test system: HCT-116; assay: Induction of cell cycle arrest in MMR-deficient human HCT-116 cells assessed as loss of cell cycle integrity at 100 uM measured after 120 hrs by propidium iodide staining based flow cytometry; format: functional
[23] = Intrinsic clearance in rat liver microsomes in presence of NADPH; format: ADME, Microsome; settings: read-out: CLH
[24] = test system: U373V; assay: Induction of cell cycle arrest in human U373V cells assessed as accumulation of cells at G2/M phase at 100 uM measured after 120 hrs by propidium iodide staining based flow cytometry; format: functional
[25] = Half life in human plasma; format: ADME, cell-free
[26] = Half life in rat liver microsomes in absence of NADPH; format: ADME, Microsome
[27] = Drug metabolism in phosphate buffered saline assessed as Tmax of 5-(3-(prop-2-yn-1-yl)triaz-2-en-1-yl)-1H-imidazole-4-carboxamide at pH 7.4 by 1HNMR spectroscopy; format: ADME; settings: buffer
[28] = Intrinsic clearance in human liver microsomes in absence of NADPH; format: ADME, Microsome; settings: read-out: CLH
[29] = Half life in human liver microsomes in presence of NADPH; format: ADME, Microsome
[30] = Half life of the compound in phosphate buffered saline at pH 7.4 by 1H NMR spectroscopic analysis; format: physicochemical
In short: (§4)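 Half-life followed by ¹H NMR spectroscopy in phosphate buffers at pH 7.4 or 5.5.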

[31] = Stability of the compound in phosphate buffered saline at pH 5.5 by 1H NMR spectroscopy; format: physicochemical; settings: buffer; in short: as §4
[32] = Half life of the compound in phosphate buffered saline at pH 5.5 by 1H NMR spectroscopic analysis; format: physicochemical; in short: as §4
[33] = Stability of the compound in phosphate buffered saline at pH 7.4 by 1H NMR spectroscopy; format: physicochemical; settings: buffer; in short: as §4
[34] = Cytotoxicity against human MRC5 cells assessed as inhibition of cell growth measured after 7 days by MTT assay; format: toxicity, cell-based; settings: time 7 day; in short: as §1

- GI50 [3]: 25.1 µM
Compound: C#CCn1nnc2c(-c3nc(C(C)(C)C)cs3)ncn2c1=O
- GI50 [1]: 19.2 µM
- GI50 [2]: 27.3 µM

- GI50 [3]: 21.5 µM
Compound: C#CCn1nnc2c(-c3nc(C(F)(F)F)cs3)ncn2c1=O
- GI50 [1]: 25.4 µM
- GI50 [2]: 28.2 µM

- Ratio [4]: 0.93
- half-life [5]: 39.3 min
- half-life [6]: 25.9 min
- recovery at 6 h [7]: 6.9%
- half-life [8]: 55.1 min
- microsomal CLint [9]: 29.2 µL/min/mg
- t1/2 [10]: 270 min
- Papp at 6 h [11]: 1.38 ×10⁻⁶ cm/s
- half-life [16]: 115 min
- half-life [19]: > 480 min
- microsomal CLint [20]: 18.1 µL/min/mg
- half-life [21]: 232 min
- GI50 [3]: 28.1 µM
- microsomal CLint [23]: 35.5 µL/min/mg
- half-life [25]: 14.5 min
- half-life [26]: 48.7 min
- Tmax [27]: 120 min
- microsomal CLint [28]: 25.2 µL/min/mg
- half-life [29]: 77.8 min
- half-life [30]: 49 min
Compound: C#CCn1nnc2c(C(N)=O)ncn2c1=O
- Activity [12]: 33%
- Activity [13]: 96%
- Activity [14]: Active
- GI50 [1]: 26.6 µM
- Activity [15]: Active
- Activity [17]: Active
- GI50 [2]: 30 µM
- Activity [18]: Active
- Activity [22]: Active
- Activity [24]: Active

- Ratio [4]: 1.16
- half-life [5]: 20.4 min
- half-life [6]: 3.54 min
- recovery at 6 h [7]: 18.5%
- half-life [8]: 76.3 min
- microsomal CLint [9]: 14.7 µL/min/mg
- Papp at 6 h [11]: 3.68 ×10⁻⁶ cm/s
- half-life [16]: 169 min
- half-life [19]: > 480 min
- Stability [31]: Stable
- microsomal CLint [20]: 97.8 µL/min/mg
- half-life [21]: 214 min
- half-life [32]: 7.2 min
- GI50 [3]: 7.04 µM
- microsomal CLint [23]: 68.5 µL/min/mg
- half-life [25]: 2.97 min
- Stability [33]: Stable
- half-life [26]: 94.3 min
- microsomal CLint [28]: 18.6 µL/min/mg
- half-life [29]: 14.2 min
- half-life [30]: 88 min
Compound: C#CCn1nnc2c(-c3nc(C)cs3)ncn2c1=O
- GI50 [1]: 7.44 µM
- GI50 [2]: 8.45 µM
- GI50 at 168 h [34]: 25 µM

- GI50 [3]: 19.2 µM
Compound: C#CCn1nnc2c(-c3nc(C4CCCC4)cs3)ncn2c1=O
- GI50 [1]: 11.8 µM
- GI50 [2]: 23.7 µM

- GI50 [3]: 27.7 µM
Compound: C#CCn1nnc2c(-c3nc(C4CC4)cs3)ncn2c1=O
- GI50 [1]: 25.8 µM
- GI50 [2]: 27.1 µM

- GI50 [3]: 29 µM
Compound: C#CCn1nnc2c(-c3nc(-c4ccncc4)cs3)ncn2c1=O
- GI50 [1]: 25.1 µM
- GI50 [2]: 23.5 µM

- GI50 [3]: 12.2 µM
Compound: C#CCn1nnc2c(-c3nc(CN4CCOCC4)cs3)ncn2c1=O
- GI50 [1]: 10.2 µM
- GI50 [2]: 23.9 µM

- GI50 [3]: 97 µM
Compound: Nc1nc[nH]c1-c1nccs1
- GI50 [1]: 89.3 µM
- GI50 [2]: > 100 µM

- GI50 [3]: 25.4 µM
Compound: C#CCn1nnc2c(-c3nc(C(C)C)cs3)ncn2c1=O
- GI50 [1]: 19 µM
- GI50 [2]: 23.6 µM

- GI50 [3]: 37 µM
Compound: C#CCn1nnc2c(-c3nc(-c4ccc(S(C)(=O)=O)cc4)cs3)ncn2c1=O
- GI50 [1]: 14.7 µM
- GI50 [2]: 22 µM
